Where a chain is given by its changes, count along the chain named.
Tests used:
Details in all cases: stereoisomer not certain
OR4F17 (Homo sapiens) = molecular target: T1, OR4F17 (Homo sapiens) (UniProt Q8NGA8)
T1 sequence (whole entry): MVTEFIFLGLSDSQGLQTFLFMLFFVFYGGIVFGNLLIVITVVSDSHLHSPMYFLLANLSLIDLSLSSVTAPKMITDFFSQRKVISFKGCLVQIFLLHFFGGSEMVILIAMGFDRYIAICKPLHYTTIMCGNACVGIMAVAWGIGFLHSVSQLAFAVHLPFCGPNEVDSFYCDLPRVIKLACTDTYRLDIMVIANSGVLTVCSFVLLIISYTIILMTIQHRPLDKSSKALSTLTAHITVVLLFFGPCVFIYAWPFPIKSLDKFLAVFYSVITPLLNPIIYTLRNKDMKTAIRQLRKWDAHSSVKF
Procedure, shortened: (§1)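 Whether a receptor–molecule pair is responsive (active) rests on the original authors' judgment that its measured signal was statistically different from baseline. Pairs without that judgment are non-responsive (inactive). Sources used varied assay methods, commonly transient luciferase assays in mammalian cell lines.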

OR4F21 (Homo sapiens) = molecular target: T2, OR4F21 (Homo sapiens) (UniProt O95013)
T2 sequence (whole entry): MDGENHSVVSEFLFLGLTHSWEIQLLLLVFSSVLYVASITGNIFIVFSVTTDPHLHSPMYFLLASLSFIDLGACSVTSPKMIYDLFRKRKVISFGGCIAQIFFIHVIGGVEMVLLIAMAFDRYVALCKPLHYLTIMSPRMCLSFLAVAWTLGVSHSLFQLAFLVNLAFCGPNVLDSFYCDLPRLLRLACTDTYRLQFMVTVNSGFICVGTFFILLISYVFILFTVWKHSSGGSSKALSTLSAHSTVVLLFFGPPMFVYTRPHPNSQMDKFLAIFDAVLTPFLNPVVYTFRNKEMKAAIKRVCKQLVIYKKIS
Procedure, shortened: as §1

OR4F3 (Homo sapiens) = molecular target: T3, OR4F3 (Homo sapiens) (UniProt Q6IEY1)
T3 sequence (whole entry): T2 sequence (whole entry) with F44L, I107V, K310R
Procedure, shortened: as §1

OR4F4 (Homo sapiens) = molecular target: T4, OR4F4 (Homo sapiens) (UniProt Q96R69)
T4 sequence (whole entry): T1 sequence (whole entry) with G15E, R221C, Q293R
Procedure, shortened: as §1

OR4F5 (Homo sapiens) = molecular target: T5, OR4F5 (Homo sapiens) (UniProt Q8NH21)
T5 sequence (whole entry): T1 sequence (whole entry) with G15E, A141T, P160L
Procedure, shortened: as §1

OR4F6 (Homo sapiens) = molecular target: T6, OR4F6 (Homo sapiens) (UniProt Q8NGB9)
T6 sequence (whole entry): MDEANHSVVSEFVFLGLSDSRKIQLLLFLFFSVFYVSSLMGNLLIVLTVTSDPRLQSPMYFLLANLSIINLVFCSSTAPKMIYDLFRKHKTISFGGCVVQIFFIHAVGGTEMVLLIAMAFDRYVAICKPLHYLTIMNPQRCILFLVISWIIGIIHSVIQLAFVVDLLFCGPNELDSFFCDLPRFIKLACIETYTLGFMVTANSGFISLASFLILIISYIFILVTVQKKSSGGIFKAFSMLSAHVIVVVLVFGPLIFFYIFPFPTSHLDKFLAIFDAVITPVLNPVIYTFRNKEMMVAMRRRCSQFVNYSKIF
Procedure, shortened: as §1

OR4K1 (Homo sapiens) = molecular target: T7, OR4K1 (Homo sapiens) (UniProt Q8NGD4)
T7 sequence (whole entry): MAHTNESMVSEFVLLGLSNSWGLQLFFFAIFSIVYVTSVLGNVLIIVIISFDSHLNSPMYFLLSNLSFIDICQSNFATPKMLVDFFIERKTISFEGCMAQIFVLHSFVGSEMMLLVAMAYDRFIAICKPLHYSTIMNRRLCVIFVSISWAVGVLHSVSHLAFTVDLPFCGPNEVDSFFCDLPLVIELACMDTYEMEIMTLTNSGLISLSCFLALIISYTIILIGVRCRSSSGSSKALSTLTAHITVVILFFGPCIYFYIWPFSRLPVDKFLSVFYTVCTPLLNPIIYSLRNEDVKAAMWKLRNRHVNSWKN
Procedure, shortened: as §1

OR4F5 T141A Q293R = test system: T8, OR4F5 T141A Q293R
T8 sequence (whole entry): T1 sequence (whole entry) with G15E, P160L, Q293R
Procedure, shortened: as §1

OR4F3 R310K = test system: OR4F3 R310K
Procedure, shortened: as §1

OR4F3 V107I = test system: OR4F3 V107I
Procedure, shortened: as §1

Measured: odorant receptor agonist call;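 further: active if original authors judged signal statistically different from baseline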

OR4F3 R310K, sequence (as listed by the source, stated change not applied): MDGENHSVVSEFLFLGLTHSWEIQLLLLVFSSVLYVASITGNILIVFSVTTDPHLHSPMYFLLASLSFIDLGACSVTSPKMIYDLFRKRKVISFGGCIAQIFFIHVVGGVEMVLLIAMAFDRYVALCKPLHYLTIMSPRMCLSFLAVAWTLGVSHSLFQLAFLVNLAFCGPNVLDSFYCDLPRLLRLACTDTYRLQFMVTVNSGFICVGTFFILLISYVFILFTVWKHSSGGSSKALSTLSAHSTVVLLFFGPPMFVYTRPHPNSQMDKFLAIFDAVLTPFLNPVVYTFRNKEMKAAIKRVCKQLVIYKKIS
OR4F3 V107I, sequence (as listed by the source, stated change not applied): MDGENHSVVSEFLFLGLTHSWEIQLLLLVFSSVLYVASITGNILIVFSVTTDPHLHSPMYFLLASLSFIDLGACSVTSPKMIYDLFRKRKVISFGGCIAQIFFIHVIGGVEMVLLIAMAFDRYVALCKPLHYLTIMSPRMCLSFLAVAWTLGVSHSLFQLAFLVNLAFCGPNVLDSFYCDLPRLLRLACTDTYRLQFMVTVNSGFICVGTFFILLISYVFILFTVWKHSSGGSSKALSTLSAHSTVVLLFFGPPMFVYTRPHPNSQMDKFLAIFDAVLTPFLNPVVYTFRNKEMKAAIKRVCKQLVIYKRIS

CC1CCCCCCCCCCCCC(=O)C1 (stereo not given)
not listed: OR4F5 T141A Q293R | OR4F3 R310K | OR4F3 V107I
inactive: all other assays above

CC1=NC(C)C(C)S1 (stereo not given)
not listed: OR4F3 R310K | OR4F3 V107I
inactive: all other assays above

CC(=O)c1c(C)c([N+](=O)[O-])c(C(C)(C)C)c([N+](=O)[O-])c1C
not listed: OR4F5 T141A Q293R | OR4F3 R310K | OR4F3 V107I
inactive: all other assays above

CCCCCCC=CCCC=O
inactive: all assays above

CCC1OC(=O)C(O)=C1C (stereo not given)
not listed: OR4F3 R310K | OR4F3 V107I
inactive: all other assays above

CCCCCC(=O)C(C)C(C)=O (stereo not given)
not listed: OR4F5 T141A Q293R | OR4F3 R310K | OR4F3 V107I
inactive: all other assays above

CCCCCC(S)C(C)CO (stereo not given)
not listed: OR4F5 T141A Q293R | OR4F3 R310K | OR4F3 V107I
inactive: all other assays above

CC1=C(O)C(=O)C(C)O1 (stereo not given)
not listed: OR4F3 R310K | OR4F3 V107I
inactive: all other assays above

CC(CO)CS (stereo not given)
not listed: OR4F5 T141A Q293R | OR4F3 R310K | OR4F3 V107I
inactive: all other assays above

CCCCC(S)C(C)CO (stereo not given)
not listed: OR4F5 T141A Q293R | OR4F3 R310K | OR4F3 V107I
inactive: all other assays above

CCC1OC(C)=C(O)C1=O (stereo not given)
not listed: OR4F3 R310K | OR4F3 V107I
inactive: all other assays above

Cc1cnc(C)c(C)n1
not listed: OR4F3 R310K | OR4F3 V107I
inactive: all other assays above

CCC(S)C(C)CO (stereo not given)
not listed: OR4F5 T141A Q293R | OR4F3 R310K | OR4F3 V107I
inactive: all other assays above

CCCC(S)CCOC(C)=O (stereo not given)
not listed: OR4F3 R310K | OR4F3 V107I
inactive: all other assays above

CC1=C(O)C(=O)OC1C (stereo not given)
not listed: OR4F3 R310K | OR4F3 V107I
inactive: all other assays above

Source: the M2OR odorant receptor database
